Experiment [1] is described as follows: cells. To be noted: Mus musculus, BaF3, 72 h.
Experiment [2] can be described thus: Cytotoxicity against mouse BA/F3 cells expressing BCR-ABL F486S mutant assessed as growth inhibition after 72 hrs by CCK-8 assay. To be noted: BaF3, 72 h.
The nature of experiment [3]: Cytotoxicity against mouse BA/F3 cells expressing BCR-ABL E255V mutant assessed as growth inhibition after 72 hrs by CCK-8 assay. The note with it: BaF3, 72 h.
The nature of experiment [4]: cells. To be noted: Mus musculus, BaF3, 72 h. This is another data set of the same source.
The nature of experiment [5]: Cytotoxicity against mouse BA/F3 cells expressing BCR-ABL F317V mutant assessed as growth inhibition after 72 hrs by CCK-8 assay. To be noted: BaF3, 72 h. Background: Tetrazolium assays rely on reduction of a dye to a coloured formazan, in cell work by metabolically active cells.
Experiment [6] is described as follows: Cytotoxicity against mouse BA/F3 cells assessed as growth inhibition after 72 hrs by CCK-8 assay. To be noted: BaF3, 72 h.
Experiment [7] is described as follows: Cytotoxicity against mouse BA/F3 cells expressing BCR-ABL M351T mutant assessed as growth inhibition after 72 hrs by CCK-8 assay. The note with it: BaF3, 72 h.
Experiment [8] can be described thus: Cytotoxicity against mouse BA/F3 cells expressing BCR-ABL Y253F mutant assessed as growth inhibition after 72 hrs by CCK-8 assay. The note with it: BaF3, 72 h.
Experiment [9] can be described thus: Cytotoxicity against mouse BA/F3 cells expressing BCR-ABL L248V mutant assessed as growth inhibition after 72 hrs by CCK-8 assay. To be noted: BaF3, 72 h.
A short description of experiment [10]: Cytotoxicity against mouse BA/F3 cells expressing BCR-ABL E255K mutant assessed as growth inhibition after 72 hrs by CCK-8 assay. The note with it: BaF3, 72 h.
Experiment [11] is described as follows: Cytotoxicity against mouse BA/F3 cells expressing wild type BCR-ABL assessed as growth inhibition after 72 hrs by CCK-8 assay. The note with it: BaF3, 72 h.
Experiment [12] in a line: Cytotoxicity against mouse BA/F3 cells expressing BCR-ABL Y253H mutant assessed as growth inhibition after 72 hrs by CCK-8 assay. To be noted: BaF3, 72 h.
The nature of experiment [13]: Cytotoxicity against mouse BA/F3 cells expressing BCR-ABL E355G mutant assessed as growth inhibition after 72 hrs by CCK-8 assay. The note with it: BaF3, 72 h.
Experiment [14] in a line: Cytotoxicity against mouse BA/F3 cells expressing BCR-ABL H396R mutant assessed as growth inhibition after 72 hrs by CCK-8 assay. To be noted: BaF3, 72 h.
Experiment [15] is described as follows: Cytotoxicity against mouse BA/F3 cells expressing BCR-ABL F317L mutant assessed as growth inhibition after 72 hrs by CCK-8 assay. The note with it: BaF3, 72 h.
For experiment [16], the system named is BaF3. Kind of experiment: Antitumor activity against mouse BA/F3 cells expressing BCR-ABL T315I mutant allografted in SCID mouse assessed as increased survival at 100 mg/kg/day, po qd for 10 days. It is filed as functional, organism-based. The method in brief:
(§1)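 Ba/F3 cells coexpressing Bcr-Abl T315I and firefly luciferase were injected iv (2 × 10^6 cells/0.1 mL saline) into SCID nude mice. At 5−7 days, mice were imaged after ip D-luciferin under halothane and randomized by signal. Dosing was oral gavage once daily for 10 days in DMSO/Cremophor/ethanol/saline vehicle. Luminescence was imaged after dosing; survival was analysed by Kaplan−Meier with log-rank test.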

Experiment [17] can be described thus: Cytotoxicity against mouse BA/F3 cells expressing BCR-ABL E359V mutant assessed as growth inhibition after 72 hrs by CCK-8 assay. To be noted: BaF3, 72 h.
For experiment [18], the system named is BaF3. The experiment can be described thus: Antitumor activity against mouse BA/F3 cells expressing BCR-ABL T315I mutant allografted in SCID mouse assessed as inhibition of tumor growth at 100 mg/kg/day, po qd for 14 days. The experiment is classed as functional, organism-based. In a few lines: (§2)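 Subcutaneous allograft: Ba/F3 cells stably carrying Bcr-Abl (WT or T315I), 2.5 × 10^7 cells/mL in saline, 0.2 mL into the right flank. Randomized at 100−200 mm3, n = 10 per group. Oral gavage once daily for 14 days in DMSO/Cremophor/ethanol/saline vehicle. Tumor volume (L × W²/2) every 2 days; unpaired t test versus vehicle.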

Experiment [19] relates to BaF3. The experiment can be described thus: Antitumor activity against mouse BA/F3 cells expressing wild type BCR-ABL allografted in SCID mouse assessed as inhibition of tumor growth at 50 mg/kg, po qd for 14 days. Also noted: dose 50 mg/kg. It is filed as functional, organism-based. The method in brief: as §2
For experiment [20], the system named is BaF3. The experiment can be described thus: Antitumor activity against mouse BA/F3 cells expressing BCR-ABL T315I mutant allografted in SCID mouse assessed as suppression of cell proliferation at 100 mg/kg/day, po qd for 10 days relative to untreated vehicle. It is filed as functional, organism-based. In a few lines:
as §1

The subject of experiment [21] is K562. Kind of experiment: Antitumor activity against human K562 cells xenografted in mouse assessed as induction of tumor stasis at 50 mg/kg, […]. The arrangement: dose 50 mg/kg. The experiment is classed as functional, organism-based. A general note: In xenograft studies the graft and the host belong to different species.
Experiment [22] in a line: cells. The note with it: Mus musculus, BaF3, 72 h. The source holds these as a separate data set.
The subject of experiment [23] is MOLT-4. Kind of experiment: Cytotoxicity against human MOLT4 cells […] assessed as growth inhibition after 72 hrs by CCK-8 assay. It is filed as functional, cell-based. The note with it: MOLT-4, 72 h. In a few lines:
(§3)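 Log-phase human leukemia cells were seeded at about 3000 cells/well and treated 24 h later for 72 h. CCK-8 was then incubated with the cells for 3 h and read as OD450 − OD650. Viability was normalized to vehicle wells and cell-free blanks, and IC50 taken as the mean of three experiments.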

For experiment [24], the system named is HL-60. Kind of experiment: Cytotoxicity against human HL60 cells […] assessed as growth inhibition after 72 hrs by CCK-8 assay. The experiment is classed as functional, cell-based. The note with it: HL-60, 72 h. The method in brief: as §3
Experiment [25] deals with K562. The experiment can be described thus: Cytotoxicity against human K562 cells expressing BCR-ABL assessed as growth inhibition after 72 hrs by CCK-8 assay. The experiment is classed as functional, cell-based. The note with it: K562, 72 h. The method in brief: as §3
Experiment [26] can be described thus: Cytotoxicity against human KU812 cells expressing BCR-ABL assessed as growth inhibition after 72 hrs by CCK-8 assay. The experiment is classed as functional, cell-based. The note with it: KU812, 72 h. In a few lines:
as §3

Experiment [27] can be described thus: Cytotoxicity against human SUP-B15 cells expressing BCR-ABL assessed as growth inhibition after 72 hrs by CCK-8 assay. The experiment is classed as functional, cell-based. The note with it: SUP-B15, 72 h. The method in brief:
as §3

Experiment [28] has as its system U-937. The experiment can be described thus: Cytotoxicity against human U937 cells […] assessed as growth inhibition after 72 hrs by CCK-8 assay. The experiment is classed as functional, cell-based. The note with it: U-937, 72 h. The method in brief: as §3
Experiment [29] has as its system K562. Kind of experiment: Cytotoxicity against imatinib-resistant human K562 cells expressing BCR-ABL Q252H mutant assessed as growth inhibition after 72 hrs by CCK-8 assay. The experiment is classed as functional, cell-based. To be noted: K562, 72 h. The method in brief:
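The K562 subline was made imatinib-resistant by 3 months of exposure to imatinib from 0.1 to 5 μM, followed by clonal selection and sequencing to confirm Q252H. Cells were seeded at about 3000 cells/well, treated 24 h later for 72 h, then given CCK-8 for 3 h. Read-out was OD450 − OD650 normalized to vehicle; IC50 is the mean of three experiments.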

Active and inactive are the calls of the source. The calls are words filed in the database; no cut-off is given here.

In general, IC50 refers to the point on the concentration scale where inhibition reaches its midpoint. In the case of `Cc1cn(-c2cc(NC(=O)c3ccc(C)c(Nc4nccc(-c5cccnc5)n4)c3)cc(C(F)(F)F)c2)cn1` [NILOTINIB], the half-inhibitory concentration (IC50) in [1] was found to be 150 nM; in [2], 9.5 nM; in experiment [3] it was 1200 nM; in [4] it was 16000 nM; in experiment [5], 2900 nM; in experiment [6], 15100 nM. Also, the IC50 stood at 3 nM in experiment [7]; 1400 nM in experiment [8]; 3000 nM in experiment [9]; 170 nM in [10]; 22 nM in [11]; 1000 nM in experiment [12]. Also, the half-inhibitory concentration (IC50) in experiment [13] worked out at 130 nM; in [14], 21100 nM; in experiment [15], 160 nM.

Regarding `Cc1ccc(NC(=O)c2ccc(CN3CCN(C)CC3)cc2)cc1Nc1nccc(-c2cccnc2)n1` [IMATINIB], the outcome in [16], in [20] and in [21] was inactive. In addition, the IC50 in experiment [1] was 5200 nM; in experiment [2], 1000 nM; in experiment [3], > 10000 nM; in experiment [17], 590 nM; in experiment [4], 12200 nM; in experiment [5], 9500 nM. The IC50 in experiment [6] was 13500 nM; in experiment [7], 240 nM; in [8] it was 9200 nM; in experiment [9], 12200 nM; in experiment [10], 5600 nM; in [12], 12500 nM. Moreover, the IC50 stood at 1600 nM in experiment [13], 11100 nM in [14], 3300 nM in experiment [15] and 3600 nM in [22]. In [18], the TGI entry is “inactive”. Besides, in experiment [19], the TGI entry is “Active”.

For `CC(=O)O[C@H]1C(=O)[C@@]2(C)[C@H]([C@H](OC(=O)c3ccccc3)[C@]3(O)C[C@H](OC(=O)[C@H](O)[C@@H](NC(=O)c4ccccc4)c4ccccc4)C(C)=C1C3(C)C)[C@]1(OC(C)=O)CO[C@@H]1C[C@@H]2O` [PACLITAXEL], the IC50 in experiment [23] is 2.7 nM; in experiment [24] it was 5.8 nM; in experiment [25] it was 5.1 nM; in experiment [26] it was 5.3 nM; in [27], 8 nM; in experiment [28] it was 2.3 nM. Besides, the half-maximal inhibitory concentration (IC50) in experiment [29] stood at 7 nM.

In the case of `Cc1nc(Nc2ncc(C(=O)Nc3c(C)cccc3Cl)s2)cc(N2CCN(CCO)CC2)n1` [DASATINIB], the IC50 was determined as 5.1 nM in experiment [1]; 0.9 nM in experiment [2]; 23 nM in [3]; 1.3 nM in [17]; 3600 nM in experiment [4]; 25 nM in experiment [5]. For the same molecule, the IC50 in [6] was found to be 2500 nM; in experiment [7], 0.2 nM; in [8], 17 nM; in [9], 29 nM; in experiment [10] it was 3.2 nM; in experiment [11], 1.9 nM. Besides, the IC50 turned out to be 2.3 nM in experiment [12]; 15 nM in experiment [13]; 3800 nM in experiment [14]; 19 nM in [15]; 8 nM in experiment [22].

The record behind these values is ChEMBL document CHEMBL2311339, “Identification of GZD824 as an orally bioavailable inhibitor that targets phosphorylated and nonphosphorylated breakpoint cluster region-Abelson (Bcr-Abl) kinase and overcomes clinically acquired mutation-induced resistance against imatinib” (J Med Chem, 2013).
